Assay [1] deals with T1, Serotonin 3 (5-HT3) receptor (Rattus norvegicus, UniProt P35563+Q9JJ16).
T1 sequence (P35563 whole entry): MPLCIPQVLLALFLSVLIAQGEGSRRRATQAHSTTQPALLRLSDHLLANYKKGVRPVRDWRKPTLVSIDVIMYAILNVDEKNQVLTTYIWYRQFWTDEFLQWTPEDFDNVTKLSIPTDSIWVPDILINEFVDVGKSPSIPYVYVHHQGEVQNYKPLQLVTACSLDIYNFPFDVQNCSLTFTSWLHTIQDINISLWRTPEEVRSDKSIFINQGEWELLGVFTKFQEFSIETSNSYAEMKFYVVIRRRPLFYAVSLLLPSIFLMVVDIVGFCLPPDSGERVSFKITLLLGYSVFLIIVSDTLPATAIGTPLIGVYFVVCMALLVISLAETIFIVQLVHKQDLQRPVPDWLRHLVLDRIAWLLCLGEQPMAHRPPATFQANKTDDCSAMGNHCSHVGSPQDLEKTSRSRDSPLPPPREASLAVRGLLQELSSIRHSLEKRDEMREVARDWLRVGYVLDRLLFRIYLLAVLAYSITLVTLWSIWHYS
T1 sequence (Q9JJ16 whole entry): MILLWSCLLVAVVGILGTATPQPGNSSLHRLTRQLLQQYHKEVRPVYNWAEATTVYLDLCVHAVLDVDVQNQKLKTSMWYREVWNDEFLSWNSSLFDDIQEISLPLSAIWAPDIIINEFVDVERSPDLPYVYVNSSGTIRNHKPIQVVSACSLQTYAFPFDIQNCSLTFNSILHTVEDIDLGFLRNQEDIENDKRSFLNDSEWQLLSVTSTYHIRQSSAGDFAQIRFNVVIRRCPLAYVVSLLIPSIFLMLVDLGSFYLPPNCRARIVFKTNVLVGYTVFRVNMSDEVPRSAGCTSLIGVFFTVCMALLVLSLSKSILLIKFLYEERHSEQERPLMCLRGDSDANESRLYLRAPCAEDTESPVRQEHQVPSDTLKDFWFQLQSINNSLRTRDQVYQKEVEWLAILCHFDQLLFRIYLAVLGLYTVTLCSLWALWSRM
Nature of the assay: Displacement of binding of [3H]-BRL 43694 to 5-hydroxytryptamine 3 receptor in rat cerebral cortex. Format: tissue-based.

The next assay has as its system Rattus norvegicus. Kind of assay: Tested in vivo for antagonistic activity to bradycardic effect of 5-HT in anesthetized rats. The assay is classed as functional. The note with it: read-out: ID50. In short, it runs like this:
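Male Sprague-Dawley rats (500-550 g), urethane 1 g/kg ip. Heart rate derived from carotid arterial pressure. Serotonin 4 μg/kg iv bolus every 15 min; compounds given iv via the jugular vein 2 min before serotonin. Percent inhibition of bradycardia recorded; ID50 by Litchfield-Wilcoxon.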

The target of assay [2] is Serotonin 2 (5-HT2) receptor (Rattus norvegicus) (UniProt P30994+P08909+P14842). Nature of the assay: Tested for antagonistic activity against 5-hydroxytryptamine 2 receptor from rat thoracic aorta. Details: concentration or dose not given beside the values. Format: functional, tissue-based. The following applies: concentration not given here. In short, it runs like this:
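Thoracic aorta rings (2-3 mm) from male Wistar rats (200-250 g), resting tension 1.5 g, equilibrated 60-90 min. Contracted with 5-HT 3×10^-6 M, taken as 100%. Compounds at 10^-5 M were incubated for 30 min before 5-HT was re-added. Inhibition given as % of the prior response. Means ± SE of 4-6 experiments.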

For a further assay, the species on record is Cavia porcellus. Nature of the assay: Antagonism to 2-methyl-5-HT induced contractions in guinea pig ileum. The assay is classed as functional. The note with it: read-out: pA2 (converted). In short, it runs like this: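 Isometric recording at 0.5 g resting tension in physiological salt solution gassed with 95% O2/5% CO2 at 37 °C, after 30-min equilibration. Tissue incubated 30 min with a single antagonist concentration before agonist; pA2 calculated against 2-methyl-5-HT by Furchgott's single-concentration method, […]. Means of three to six experiments.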

The target in assay [3] is Serotonin 1 (5-HT1) receptor (Rattus norvegicus, UniProt P28564+P30940+P19327+P28565). Nature of the assay: Displacement of binding of [3H]-5-HT to 5-hydroxytryptamine 1 receptor in rat cerebral cortex. Format: tissue-based. In short, it runs like this: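 Rat cortical membranes homogenized in 50 mM Tris-HCl, centrifuged, pre-incubated at 37 °C for 10 min, then resuspended with 0.1% ascorbic acid and 10 μM pargyline. Incubated with 0.3 nM [3H]-5-HT for 10 min at 37 °C. Nonspecific binding defined with 10 μM 5-HT. Filtered and counted by scintillation. Means of 3-6 experiments.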

Assay [4] relates to 5-HT3 receptor (Cavia porcellus). Nature of the assay: Tested for the antagonistic activity against 5-hydroxytryptamine 3 receptor from guinea pig ileum. On the set-up: concentration or dose not given beside the values. The note with it: concentration not given here.

Molecules are shown by their SMILES. pKi: −log10 of the molar value.

Chain of Serotonin 2 (5-HT2) receptor (Rattus norvegicus) (P08909 whole entry, looked up): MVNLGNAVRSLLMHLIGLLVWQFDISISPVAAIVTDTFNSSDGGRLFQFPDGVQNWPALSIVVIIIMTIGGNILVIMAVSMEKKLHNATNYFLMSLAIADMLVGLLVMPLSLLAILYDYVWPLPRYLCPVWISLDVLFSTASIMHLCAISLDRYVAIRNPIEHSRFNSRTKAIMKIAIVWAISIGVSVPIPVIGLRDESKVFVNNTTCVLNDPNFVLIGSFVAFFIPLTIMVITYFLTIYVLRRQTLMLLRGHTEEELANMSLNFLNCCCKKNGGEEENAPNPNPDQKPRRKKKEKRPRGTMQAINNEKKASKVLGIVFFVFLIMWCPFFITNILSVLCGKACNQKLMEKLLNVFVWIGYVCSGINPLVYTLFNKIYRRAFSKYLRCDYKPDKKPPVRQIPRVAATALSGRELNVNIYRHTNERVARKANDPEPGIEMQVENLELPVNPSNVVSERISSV
Chain of Serotonin 2 (5-HT2) receptor (Rattus norvegicus) (P14842 whole entry, looked up): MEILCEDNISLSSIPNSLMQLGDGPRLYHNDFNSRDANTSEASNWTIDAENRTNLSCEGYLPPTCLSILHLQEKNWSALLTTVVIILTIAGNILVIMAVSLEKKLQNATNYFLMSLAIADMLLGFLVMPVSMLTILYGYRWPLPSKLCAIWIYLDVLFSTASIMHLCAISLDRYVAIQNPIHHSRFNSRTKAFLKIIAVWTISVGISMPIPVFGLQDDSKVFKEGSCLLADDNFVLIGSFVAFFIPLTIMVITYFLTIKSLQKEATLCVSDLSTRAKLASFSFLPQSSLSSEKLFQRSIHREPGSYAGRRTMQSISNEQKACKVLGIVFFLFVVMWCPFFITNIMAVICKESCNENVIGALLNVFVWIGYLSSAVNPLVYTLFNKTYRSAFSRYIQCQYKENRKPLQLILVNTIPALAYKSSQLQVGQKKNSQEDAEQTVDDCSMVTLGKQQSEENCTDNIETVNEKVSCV
Chain of Serotonin 2 (5-HT2) receptor (Rattus norvegicus) (P30994 whole entry, looked up): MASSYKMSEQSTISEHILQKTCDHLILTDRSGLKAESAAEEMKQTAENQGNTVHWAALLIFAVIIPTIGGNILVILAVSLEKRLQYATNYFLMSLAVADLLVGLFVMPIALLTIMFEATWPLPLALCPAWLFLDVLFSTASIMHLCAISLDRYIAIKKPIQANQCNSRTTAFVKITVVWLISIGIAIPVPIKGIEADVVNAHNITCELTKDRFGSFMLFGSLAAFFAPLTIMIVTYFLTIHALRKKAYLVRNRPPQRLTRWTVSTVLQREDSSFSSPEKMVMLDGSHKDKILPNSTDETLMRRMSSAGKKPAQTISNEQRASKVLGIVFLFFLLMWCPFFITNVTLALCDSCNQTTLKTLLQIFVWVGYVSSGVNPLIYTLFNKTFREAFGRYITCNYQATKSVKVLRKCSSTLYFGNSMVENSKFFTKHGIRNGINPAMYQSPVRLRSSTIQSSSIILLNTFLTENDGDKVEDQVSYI

On to `C=CCN1CCN(c2nc3ccccc3nc2C#N)CC1`, for which the pKi (in general, −log10 of the Ki, conventionally taken in molar units) in assay [1] is 8.10. In addition, the ED50 in the assay on Rattus norvegicus was 0.02 mg/kg. The inhibition (usually the percentage by which the read-out fell short of the control) in assay [2] came to 9.1%. The Kb in the assay listed under Cavia porcellus was 0.0631 nM. Moreover, in assay [3], the inhibition constant (Ki) (in general, the equilibrium dissociation constant of an inhibitor or competing ligand from its target) is recorded as over 1000 nM.

Regarding `N#Cc1nc2ccccc2nc1N1CCN(CCc2ccccc2)CC1`, the inhibition in assay [4] is 29.2%; in assay [2], 25%.

`CCN1CCN(c2nc3ccc([N+](=O)[O-])cc3nc2C#N)CC1` gave an inhibition in assay [4] of 21.3%.

For `CCCCCN1CCN(c2nc3ccccc3nc2C#N)CC1`, the inhibition in assay [4] was 18%; in assay [2] it was 3.9%.

In the case of `N#Cc1nc2ccccc2nc1N1CCN(Cc2ccc3c(c2)OCO3)CC1`, the inhibition in assay [4] worked out at 28.4%.

In the case of `CCN1CCN(c2nc3ccc(N)cc3nc2C#N)CC1`, in assay [4], the inhibition was 43.5%.

On to `N#Cc1nc2ccccc2nc1N1CCN(Cc2ccccc2)CC1`, for which the figures for the inhibition in assay [4] and in assay [2] were 12.4% and 20.5%, respectively.

For the compound `N#Cc1nc2ccccc2nc1N1CCN(c2cccc(C(F)(F)F)c2)CC1`, the inhibition worked out at 39.5% in assay [4] and 18.3% in assay [2].

The compound `CCN1CCN(c2nc3ccccc3nc2C#N)CC1` gave a negative-log Ki (pKi) in assay [1] of 7.00. Also, in the assay on Rattus norvegicus, the ED50 was found to be 0.015 mg/kg. The inhibition in assay [4] came out at 80.5%; in assay [2], 9.1%. The Kb in the assay filed under Cavia porcellus was 63.1 nM. The inhibitory constant (Ki) in assay [3] is given as over 1000 nM.

In turn, `N#Cc1nc2ccccc2nc1N1CCN(c2ccc([N+](=O)[O-])cc2)CC1` registered an inhibition in assay [4] of 18%.

In assay [4], `COc1ccccc1N1CCN(c2nc3ccccc3nc2C#N)CC1` gave an inhibition of 10.6%.

For `CC(=O)c1ccc(N2CCN(c3nc4ccccc4nc3C#N)CC2)cc1`, in assay [4], the inhibition stood at 7.4%.

For `N#Cc1nc2ccccc2nc1N1CCNCC1`, the pKi in assay [1] is 7.05. Also, the ED50 with Rattus norvegicus was determined as 0.027 mg/kg. Also, the inhibition in assay [4] worked out at 63.7%; in assay [2], 9.1%. The Kb in the assay filed under Cavia porcellus is 1580 nM. Moreover, the Ki in assay [3] came out at 345 nM.

With `CCCN1CCN(c2nc3ccccc3nc2C#N)CC1`, in assay [1], the pKi is 7.40. The ED50 with Rattus norvegicus was 0.38 mg/kg. For the same compound, the inhibition in assay [4] worked out at 63.3%; in assay [2], 12.5%. Besides, the Kb in the assay listed under Cavia porcellus was 1000 nM. In addition, the Ki in assay [3] is over 1000 nM.

With `N#Cc1nc2cc([N+](=O)[O-])ccc2nc1N1CCNCC1`, the inhibition in assay [4] was found to be 7.7%.

In assay [1], `CN1[C@@H]2CC[C@H]1C[C@@H](OC(=O)c1c[nH]c3ccccc13)C2.Cl` gave a pKi of 8.42. In the assay on Rattus norvegicus, the ED50 was 0.002 mg/kg. The compound also gave an inhibition in assay [2] of 2.4%. For the same compound, the Kb in the assay listed under Cavia porcellus is 3.98 nM. In addition, the inhibitory constant (Ki) in assay [3] is listed as over 1000 nM.

In the case of `N#Cc1nc2ccccc2nc1N1CCN(c2ccc(Cl)cc2)CC1`, the inhibition came out at 11% in assay [4] and 7% in assay [2].

Take `CN1CCN(c2nc3ccccc3nc2C#N)CC1`: the inhibition in assay [4] is 48.4%.

In turn, `N#Cc1nc2ccccc2nc1N1CCN(c2ccc(F)cc2)CC1` returned an inhibition in assay [4] of 21.4%.

For the compound `COc1cccc(N2CCN(c3nc4ccccc4nc3C#N)CC2)c1`, the inhibition in assay [4] is 3.5%; in assay [2], 4.6%.

Consider `CCOC(=O)CN1CCN(c2nc3ccccc3nc2C#N)CC1`, for which the inhibition amounted to 14.4% in assay [4] and 5.1% in assay [2].

The compound `CCCCN1CCN(c2nc3ccccc3nc2C#N)CC1` gave an inhibition in assay [4] of 12.5%.

Take `Cc1ccc(N2CCN(c3nc4ccccc4nc3C#N)CC2)cc1`: the inhibition in assay [4] was determined as 15.8%; in assay [2] it was 4.6%.

Consider `Cc1nccn1CC1CCc2c(c3ccccc3n2C)C1=O` (centres undefined) [ONDANSETRON], for which the ED50 with Rattus norvegicus was determined as 0.0004 mg/kg. Besides, the inhibition in assay [2] was 0.6%. Further, the Kb in the assay filed under Cavia porcellus was 126 nM.

Turning to `N#Cc1nc2ccccc2nc1N1CCN(c2ccccc2)CC1`, the inhibition in assay [4] was determined as 21.9%; in assay [2], 8.4%.

For the origin of these results see ChEMBL document CHEMBL1127026, “Novel antagonists of 5-HT3 receptors. Synthesis and biological evaluation of piperazinylquinoxaline derivatives” (J Med Chem, 1993).
